Data set [1] in a line: Selectivity index, ratio of CC50 for human SH-SY5Y cells to EC50 for Enterovirus D68 US/MO/14-18947 infected in human SH-SY5Y cells. The settings on record: read-out: Ratio CC50/EC50. The format is toxicity, cell-based. An outline of the steps: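 SH-SY5Y cells grown in 50% DMEM/50% F-12 with 10% FBS and 1% P/S to about 90% confluency, then infected at MOI about 1 in DMEM with 2% FBS and 30 mM MgCl2 at 33 °C. Compounds were added after 1 h. Neutral red staining was read at 540 nm after 3 days. CC50 came from uninfected cells under the same conditions. Values were triplicate dose-response fits, and SI = CC50/EC50.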

For data set [2], the system named is RD. Kind of data set: Inhibition of 2C protein in Enterovirus D68 US/KY/14-18953 infected in human RD cells assessed as reduction of viral RNA synthesis at 1 uM measured at 9 hrs post infection by reagent-based RT-qPCR method relative to control. The format is cell-based. The method, boiled down: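 DNase-treated. 1.2 µg reverse-transcribed with oligo(dT)18. qPCR run 95 °C 10 min, then 40 cycles of 95 °C 15 s/60 °C 60 s, with melt curve. Compared with DMSO control, one-way ANOVA, mean of two experiments ± SD.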
A general note: Real-time PCR tracks product formation cycle by cycle.

Data set [3] in a line: Selectivity index, ratio of CC50 for human RD cells to EC50 for Enterovirus D68 US/KY/14-18953 infected in human RD cells. The format is toxicity, cell-based. To be noted: read-out: Ratio CC50/EC50.
The test system of data set [4] is HeLa. Nature of the data set: Cytotoxicity against human HeLa cells after 3 days by neutral red dye-based photometric method. The format is cell-based. The settings on record: 72 h. The method, boiled down: (§1)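 Uninfected cells run as in the CPE assay (33 °C, 3 days, same media) with compound. Viability by neutral red staining and 540 nm absorbance. CC50 from dose-response curves, triplicate experiments.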

The test system of data set [5] is enterovirus D68. Kind of data set: Antiviral activity against Enterovirus D68 US/KY/14-18953 infected in human SH-SY5Y cells assessed as inhibition of virus-induced cytopathic effect incubated for 5 mins under shaking condition and measured after 3 days by neutral red dye-based photometric method. The format is functional, organism-based. The settings on record: Enterovirus D, US/KY/14-18953, SH-SY5Y. The method, boiled down:
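Virus at ~MOI 1 applied to SH-SY5Y cells (50% DMEM/50% F-12, 10% FBS) at ~90% confluence in DMEM/2% FBS/30 mM MgCl2 at 33 °C. Compounds added after 1 h with 1% P/S, shaken ~5 min, incubated 3 days. Viability read by neutral red uptake (A540). EC50 fitted from dose-response, triplicate.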

Data set [6] relates to enterovirus D68. Kind of data set: Antiviral activity against Enterovirus D68 US/KY/14-18953 infected in human A172 cells assessed as inhibition of virus-induced cytopathic effect incubated for 5 mins under shaking condition and measured after 3 days by neutral red dye-based photometric method. The format is functional, organism-based. The settings on record: Enterovirus D, US/KY/14-18953, A 172. The method, boiled down: (§2)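 A172 cells (DMEM, 10% FBS) grown ~90% confluent, infected with EV-D68 at ~MOI 0.3 in DMEM/2% FBS/30 mM MgCl2 and kept at 33 °C. P/S and compounds added 1 h later. Brief orbital shaking, then 3-day incubation. Neutral red staining with 540 nm absorbance. EC50 from best-fit dose-response curves in triplicate.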
Background: Cytopathic effects are the visible damage that an infection or toxin causes in cultured cells.

In data set [7] the test system is enterovirus D68. Kind of data set: Antiviral activity against Enterovirus D68 US/IL/14-18956 infected in human RD cells assessed as inhibition of virus-induced cytopathic effect incubated for 5 mins under shaking condition and measured after 3 days by neutral red dye-based photometric method. The format is functional, organism-based. To be noted: Enterovirus D, US/IL/14-18956, RD. The method, boiled down:
(§3)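 RD cells seeded one day ahead to ~90% confluence, PBS (Mg/Ca) wash, infected at ~MOI 0.01 with EV-D68 in DMEM/2% FBS/30 mM MgCl2 at 33 °C, 5% CO2. Compounds and 1% P/S added after 1 h. Plates shaken ~5 min, held 3 days, viable cells stained with neutral red (66 µg/ml), A540 read. EC50 from dose-response fits, triplicates.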

Data set [8] has as its system enterovirus D68. Nature of the data set: Antiviral activity against Enterovirus D68 […] infected in human RD cells assessed as inhibition of virus-induced cytopathic effect incubated for 5 mins under shaking condition and measured after 3 days by neutral red dye-based photometric method. In kind it is functional, organism-based. The settings on record: Enterovirus D. An outline of the steps: as §3

Data set [9] can be described thus: Selectivity index, ratio of CC50 for human RD cells to EC50 for Enterovirus D68 US/IL/14-18956 infected in human RD cells. In kind it is toxicity, cell-based. The settings on record: read-out: Ratio CC50/EC50. An outline of the steps: (§4)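 RD cells in DMEM with 10% FBS were infected at about 90% confluency at MOI about 0.01, giving full CPE by 3 days, in DMEM with 2% FBS and 30 mM MgCl2 at 33 °C. Compounds and P/S were added 1 h after infection. Viability was read by neutral red uptake (A540). CC50 came from uninfected cells. Means were from triplicates, and SI = CC50/EC50.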

Data set [10] relates to enterovirus D68. Nature of the data set: Antiviral activity against Enterovirus D68 US/MO/14-18949 infected in human RD cells assessed as inhibition of virus-induced cytopathic effect incubated for 5 mins under shaking condition and measured after 3 days by neutral red dye-based photometric method. In kind it is functional, organism-based. To be noted: Enterovirus D, US/MO/14-18949, RD. The method, boiled down:
as §3

Data set [11] in a line: Selectivity index, ratio of CC50 for human RD cells to EC50 for Enterovirus D68 US/MO/14-18949 infected in RD human cells. The format is toxicity, cell-based. To be noted: read-out: Ratio CC50/EC50.
The subject of data set [12] is Influenza A virus. Kind of data set: Antiviral activity against Influenza A virus (A/California/07/2009(H1N1)) at 10 uM after 2 days by plaque assay. In kind it is functional, organism-based.
The nature of data set [13]: Selectivity index, ratio of CC50 for human A172 cells to EC50 for Enterovirus D68 US/MO/14-18947 infected in human A172 cells. In kind it is toxicity, cell-based. To be noted: read-out: Ratio CC50/EC50. The method, boiled down: (§5)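 A172 cells kept in DMEM with 10% FBS and 1% P/S, grown to about 90% confluency, then infected at MOI about 0.3 in DMEM with 2% FBS and 30 mM MgCl2 at 33 °C. After 1 h, P/S and compounds were added. Viable cells were stained with neutral red after 3 days (A540). CC50 came from the same assay without virus. EC50 and CC50 were fitted from triplicate dose-response data, and SI = CC50/EC50.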

A short description of data set [14]: Selectivity index, ratio of CC50 for human RD cells to EC50 for Enterovirus D68 US/MO/14-18947 infected in human RD cells. The settings on record: read-out: Ratio CC50/EC50. The format is toxicity, cell-based.
Data set [15] deals with SH-SY5Y. Nature of the data set: Cytotoxicity against human SH-SY5Y cells after 3 days by neutral red dye-based photometric method. To be noted: 72 h. In kind it is cell-based. The method, boiled down: as §1
For data set [16], the system named is enterovirus D68. Nature of the data set: Antiviral activity against Enterovirus D68 US/MO/14-18947 infected in human A172 cells assessed as inhibition of virus-induced cytopathic effect incubated for 5 mins under shaking condition and measured after 3 days by neutral red dye-based photometric method. The format is functional, organism-based. The settings on record: Enterovirus D, US/MO/14-18947, A 172. The method, boiled down: as §2

The test system of data set [17] is RD. Nature of the data set: Cytotoxicity against human RD cells after 3 days by neutral red dye-based photometric method. In kind it is cell-based. The settings on record: rd, 72 h.
Data set [18] is described as follows: Selectivity index, ratio of CC50 for human A172 cells to EC50 for Enterovirus D68 US/KY/14-18953 infected in human A172 cells. The format is toxicity, cell-based. The settings on record: read-out: Ratio CC50/EC50. The method, boiled down: as §5
Data set [19] concerns A549. Kind of data set: Cytotoxicity against human A549 cells after 3 days by neutral red dye-based photometric method. In kind it is cell-based. The settings on record: a549, 72 h. The method, boiled down: as §1
The nature of data set [20]: Selectivity index, ratio of CC50 for human RD cells to EC50 for Enterovirus D68 […] infected in human RD cells. The format is toxicity, cell-based. The settings on record: read-out: Ratio CC50/EC50. An outline of the steps: as §4

The text below walks through data of ChEMBL document CHEMBL4387709, “Discovery of Quinoline Analogues as Potent Antivirals against Enterovirus D68 (EV-D68)” (J Med Chem, 2019).

SMILES strings stand for the structures. Active and inactive are the calls of the source. The rule behind the calls is not given here. Some results are limits rather than exact numbers.

Turning to `O=C(NCCN1CCCC1)c1cc(-c2cccs2)nc2ccccc12`, the selectivity ratio stood at 4660 in data set [1]; 667 in data set [3]; 800 in [9]; 800 in data set [11]; 327 in [13]; 667 in data set [14]. The figures for the selectivity ratio in data set [18] and in data set [20] were 1310 and 571, respectively. Besides, in data set [2], the inhibition (in general, the drop in the measured response relative to a control, in per cent) is above 99%. The CC50 (commonly the concentration that lowers cell viability or growth by half) worked out at 41700 nM in [4], 93300 nM in data set [15], 40000 nM in [17] and 83200 nM in data set [19]. Moreover, the EC50 (in general, the concentration that produces a half-maximal response) worked out at 100 nM in [5]; 50 nM in data set [6]; 50 nM in data set [7]; 70 nM in data set [8]; 50 nM in data set [10]; 200 nM in data set [16]. Moreover, the outcome in data set [12] was inactive.
